Laboratory results published in ChEMBL document CHEMBL4680305, “Synthesis and biological evaluation of all possible inosine-mixed cyclic dinucleotides that activate different hSTING variants” (Bioorg Med Chem, 2021).
Active and inactive are the calls of the source. The calls are words filed in the database; no cut-off is given here.

Assays:
HEK293T = assay: Activation of human STING R232H mutant expressed in HEK293T cells assessed as increase IFN-beta activity at 5 uM […] by dual-luciferase reporter gene assay; type: cell-based; settings: filed as activator
How it was run: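 HEK293T cells were co-transfected using polyjet with pcDNA3.1-hSTING R232H (50 ng), pGL3-IFNβ firefly reporter (400 ng) and pGL4.74-Rluc-TK (50 ng). After 24 h, cells were stimulated with 5 µM CDN for 30 min in digitonin buffer (10 µg/mL digitonin, 1 mM ATP, 0.1 mM GTP, HEPES/KCl/MgCl2), then put back in normal medium. Lysates were taken 12 h later for dual-luciferase readout; mean ± s.e.m., n = 5.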

[1] = target: Stimulator of interferon genes protein (Homo sapiens, UniProt Q86WV6); assay: Binding affinity to wild-type human STING-CTD (139-379) expressed in Escherichia coli BL21(D Escherichia ) cells by isothermal titration calorimetry
[2] = Stability of compound in presence of 20% FBS
How it was run: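 CDN at 0.1 µg/µL was incubated at 37 °C in 20% FBS with 20 mM PBS pH 7.4 and 5 mM MgCl2, against a water control. Aliquots taken at various time points were quenched with EDTA pH 8.0 and centrifuged. They were analysed by HPLC with UV at 254 nm, using 10 mM TEAA/MeCN mobile phase at 25 °C.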

Chain of Stimulator of interferon genes protein (Q86WV6 whole entry): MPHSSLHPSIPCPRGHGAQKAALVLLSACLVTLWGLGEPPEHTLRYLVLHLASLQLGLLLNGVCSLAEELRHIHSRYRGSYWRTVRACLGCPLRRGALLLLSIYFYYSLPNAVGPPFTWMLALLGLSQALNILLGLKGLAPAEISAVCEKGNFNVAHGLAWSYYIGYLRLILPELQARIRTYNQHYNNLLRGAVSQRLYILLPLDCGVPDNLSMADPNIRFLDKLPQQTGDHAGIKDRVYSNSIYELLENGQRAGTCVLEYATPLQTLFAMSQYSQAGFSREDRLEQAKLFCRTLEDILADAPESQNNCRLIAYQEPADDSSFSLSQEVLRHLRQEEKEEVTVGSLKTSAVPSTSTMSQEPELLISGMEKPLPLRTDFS

SMILES	Activity (HEK293T)	also measured
Nc1ccn([C@@H]2O[C@@H]3COP(=O)(O)O[C@@H]4[C@H](O)[C@@H](COP(=O)(O)O[C@@H]2[C@@H]3O)O[C@H]4n2cnc3c(=O)[nH]cnc32)c(=O)n1	Active	–
Nc1nc2c(ncn2[C@@H]2O[C@@H]3COP(=O)(O)O[C@@H]4[C@H](O)[C@@H](COP(=O)(O)O[C@@H]2[C@@H]3O)O[C@H]4n2cnc3c(=O)[nH]cnc32)c(=O)[nH]1	Active	–
Nc1ccn([C@@H]2O[C@@H]3COP(=O)(O)O[C@H]4[C@@H](O)[C@H](n5cnc6c(=O)[nH]cnc65)O[C@@H]4COP(=O)(O)O[C@@H]2[C@@H]3O)c(=O)n1	Active	–
O=c1[nH]cnc2c1ncn2[C@@H]1O[C@@H]2COP(=O)(O)O[C@@H]3[C@H](O)[C@@H](COP(=O)(O)O[C@@H]1[C@@H]2O)O[C@H]3n1cnc2c(=O)[nH]cnc21	Active	–
O=c1[nH]cnc2c1ncn2[C@@H]1O[C@@H]2COP(=O)(O)O[C@@H]3[C@H](O)[C@@H](COP(=O)(O)O[C@H]2[C@H]1O)O[C@H]3n1cnc2c(=O)[nH]cnc21	Active	–
Nc1ncnc2c1ncn2[C@@H]1O[C@@H]2COP(=O)(O)O[C@@H]3[C@H](O)[C@@H](COP(=O)(O)O[C@@H]1[C@@H]2O)O[C@H]3n1cnc2c(O)ncnc21	Active	–
O=c1ccn([C@@H]2O[C@@H]3COP(=O)(O)O[C@@H]4[C@H](O)[C@@H](COP(=O)(O)O[C@@H]2[C@@H]3O)O[C@H]4n2cnc3c(=O)[nH]cnc32)c(=O)[nH]1	Active	–
Nc1ncnc2c1ncn2[C@@H]1O[C@@H]2COP(=O)(O)O[C@@H]3[C@H](O)[C@@H](COP(=O)(O)O[C@H]2[C@H]1O)O[C@H]3n1cnc2c(=O)[nH]cnc21	Active	–
O=c1[nH]cnc2c1ncn2[C@@H]1O[C@@H]2COP(=O)(O)O[C@H]3[C@@H](O)[C@H](n4cnc5c(=O)[nH]cnc54)O[C@@H]3COP(=O)(O)O[C@H]2[C@H]1O	–	Kd [1]: 19.5 µM
Nc1ncnc2c1ncn2[C@@H]1O[C@@H]2COP(=O)(O)O[C@H]3[C@@H](O)[C@H](n4cnc5c(O)ncnc54)O[C@@H]3COP(=O)(O)O[C@H]2[C@H]1O	–	Stability [2]: Stable
Nc1ncnc2c1ncn2[C@@H]1O[C@@H]2COP(=O)(O)O[C@H]3[C@@H](O)[C@H](n4cnc5c(O)ncnc54)O[C@@H]3COP(=O)(O)O[C@@H]1[C@@H]2O	Active	–
